# This sample holds only a part of the variants without activity.
# B1: tRNA (parent)
# chain: GUUCCGUUGGCGUAAUGGUAACGCGUCUCCCUCCUAAGGAGAAGACUGCGGGUUCGAGUCCCGUACGGAACG
# Variants of: B1
# Assay: yeast fitness relative to wild type (ratio to wild type); higher = fitter; tRNA-Arg(CCU), competitive growth, 37 C, YPD
# Summary of the method: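 Genotype frequency changes were the basis for Darwinian fitness relative to wild type. The frequencies came from 100-nucleotide paired-end sequencing of gene amplicons from the start population and each end population of pooled yeast strains with tRNA-Arg(CCU) gene variants at the native locus. Competition ran in YPD at 37°C for 24 hours in six replicates, genotypes needed ≥ 100 starting reads, and estimates < 0.5 were set to 0.5.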
row,Variant,yeast fitness
1,C5G A14C G18A U19C A43G A45C C46U,≤ 0.5
2,C5G A14U U16C G18C U32A C62U,≤ 0.5
3,C5G A15G C24G U32A C34G C66U,≤ 0.5
4,C5A U8C A21G A45C G56C C66U,≤ 0.5
5,C5G A20G U53A G67A,≤ 0.5
6,C5A U19C U26G A36C,0.571
7,C5G A20C U28C C29A A36U A40U C49G,≤ 0.5
8,C5A G17C G58C,≤ 0.5
9,C5G A14G C24G A40U G48C C60U A69C,0.601
10,C5A G25A,1.03
11,C5A G25C,0.86
12,C5G A20G C31A,≤ 0.5
13,C5A U35C A57C,≤ 0.5
14,C5A U8G A37U G51A G52C A57G U59C,0.52
15,C5A U8C U35C G44A G48C C55G A69U,≤ 0.5
16,C5A G12A C33G A57U,≤ 0.5
17,C5A G52A G63A,≤ 0.5
18,C5G,0.992
19,C5A G12A G50C,≤ 0.5
20,C5G A14C A36C A45C G48A,≤ 0.5
21,C5A G39A C49U G56C,≤ 0.5
22,C5G A14U G67A,0.612
23,C5G A20U A21G C22G U35A G44A C55U C60G U64A G67A,0.649
24,C5A U47A,0.786

row,Variant,yeast fitness
1,C5G A20C G39C C62U G63C,≤ 0.5
2,C5G A14C A37G C62G,0.561
3,C5G A15C G48C G68U,≤ 0.5
4,C5A G50A U53C C62A A69U,≤ 0.5
5,C5G A20U C31G,≤ 0.5
6,C5A G25A C33A A40U A69U,≤ 0.5
7,C5G A14C G18A C49U,≤ 0.5
8,C5G A20G A36C G50A G51A A69C,≤ 0.5
9,C5G A20C C31A,0.55
10,C5A G23A C24U U47A,≤ 0.5
11,C5A G10C U26C G51A,≤ 0.5
12,C5A U7C C22G C24U A37C G51C C55U U59G,≤ 0.5
13,C5G A14G C27G,≤ 0.5
14,C5G A14U C60A,≤ 0.5
15,C5A U13C,0.926
16,C5A U8C A21G A45C U47G G56C,≤ 0.5
17,C5A U32A,0.784
18,C5A U32C,0.928
19,C5A G38C A42G,0.582
20,C5A G12A C33G,0.646
21,C5G A15C C46U U53G A57C,0.588
22,C5G A14U C49U C61U,≤ 0.5
23,C5A U54C,0.722
24,C5A G38A C62U,0.639

row,Variant,yeast fitness
1,C5A U16C U59G C66U,0.533
2,C5A U13C C29U C66U,0.549
3,C5A G17C A57C A70U,≤ 0.5
4,C5A G9C A21U A69C,≤ 0.5
5,C5G A14C C31G,≤ 0.5
6,C5G A14U G18A A21U C31U C60U C61U C66G,≤ 0.5
7,C5G A14G G17A A20G U32C G56C C60G,≤ 0.5
8,C5A U7C U59A,≤ 0.5
9,C5A G10C G17A A40U U54A,≤ 0.5
10,C5A U35C G44A G48C C55G A69U,0.56
11,C5A G58A,0.909
12,C5A G58C,0.867
13,C5G A20U C46A A57U,≤ 0.5
14,C5A U19A A57U,0.561
15,C5A G17C C46G C55U,≤ 0.5
16,C5A G63A C66U,0.651
17,C5A G38A C49U,0.57
18,C5A G17A A42G G56A,≤ 0.5
19,C5A G17C A57U,≤ 0.5
20,C5A G17C G18C C60U,≤ 0.5
21,C5A G68A,0.82
22,C5A G68C,0.802
23,C5A G44C G48A G51A,0.609
24,C5A U35C G44A G48C,≤ 0.5

row,Variant,yeast fitness
1,C5A G17C C49U A57C,≤ 0.5
2,C5A U8G U19C A37U G51A G52C U59C,≤ 0.5
3,C5A U35C G44A G48C C55G C66G,≤ 0.5
4,C5G A15G C27G U28A U32A A45G C46U,0.573
5,C5A G18C,0.569
6,C5A G10C A43G G58C C66G,≤ 0.5
7,C5A U19A C66U,0.66
8,C5G A20G A40G G44A C46G A70C,≤ 0.5
9,C5A U35G G41A G56A C66U,≤ 0.5
10,C5A U53A U59A A69U,0.712
11,C5A G10C U26C,0.518
12,C5A U16A A45U,0.593
13,C5G A15U C30A C31A C49U C66G,≤ 0.5
14,C5A G9A U32C,0.602
15,C5A U8C C11A A15G C27U A42U C61A C62U,0.502
16,C5A U13C U19C C33G,≤ 0.5
17,C5G A14G A65U,0.538
18,C5A U54C A70U,0.532
19,C5A U26A C33A A43C G56C,0.597
20,C5G A20G A40G G44A C46G A65C,≤ 0.5
21,C5G A14U U28C C46G C61U,≤ 0.5
22,C5G A20G C22G C29G G63C,≤ 0.5
23,C5G A20G C22G C29G G63A,≤ 0.5
24,C5A G17A C24U A36C,0.538

row,Variant,yeast fitness
1,C5A G17C G44A C61U,≤ 0.5
2,C5A G23A,0.753
3,C5A G23C,0.723
4,C5A U13A C30G A69C,≤ 0.5
5,C5A G18C G50C C60G A70G,≤ 0.5
6,C5A U28A A40U C61G,≤ 0.5
7,C5A G10A C49A,≤ 0.5
8,C5A G6C A37G G52A C55G,≤ 0.5
9,C5A G12A A45G,0.551
10,C5A G52C G67U A69U,≤ 0.5
11,C5A G12A C29A G68C,0.689
12,C5G A14G G44C C62U C66U A69C,≤ 0.5
13,C5G A20U A70C,0.68
14,C5G A15U A40U G67C,≤ 0.5
15,C5G A14C A37G A69U,≤ 0.5
16,C5A G25A G58C C66U,≤ 0.5
17,C5G A15U G41C C55A,≤ 0.5
18,C5G A20U U28G,≤ 0.5
19,C5A U13A U59A U64G,≤ 0.5
20,C5G A20U C66U A69U,≤ 0.5
21,C5G A14C C29A C31G G56A,≤ 0.5
22,C5G A15G A36G A43G,0.593
23,C5G A20U G25A G41A C55G,≤ 0.5
24,C5A G17A G18A G25A C55A,0.552

row,Variant,yeast fitness
1,C5A G39C G63A,≤ 0.5
2,C5A U16A G17A A42C,≤ 0.5
3,C5A U32G C49G,≤ 0.5
4,C5G A15C A42C,0.584
5,C5G A15U C46U,0.594
6,C5G A15U G41A G58A,≤ 0.5
7,C5A G17C G18C,0.579
8,C5A G48C G51C U53A C66A,0.559
9,C5G A15G U16A A20G U28A C30A C33A A36U A70U,≤ 0.5
10,C5A G39C C46G,0.547
11,C5A G10C G17A A40U U64C,0.582
12,C5G A14C C29A C31G U54A,0.638
13,C5G A14C C29A C31G U54G,≤ 0.5
14,C5A U32A A36C A70G,≤ 0.5
15,C5A U54G A65U,≤ 0.5
16,C5A U35G G41A G56A A70C,0.543
17,C5G A15G U16A A20G U28A C30A C33A A36U G50A C66U,≤ 0.5
18,C5G A14C C29A C31G U54A A70G,0.531
19,C5A G12A C60G,≤ 0.5
20,C5G A15U C29G U59G,≤ 0.5
21,C5A G25A U28C C31U A40C A42G A69C,≤ 0.5
22,C5G A20G A42G C66G,≤ 0.5
23,C5A U13C C29U,≤ 0.5
24,C5G A20C C31G A37U,0.617

row,Variant,yeast fitness
1,C5A U19A A20C C24G C34G,≤ 0.5
2,C5A U8C G38A C62G,0.643
3,C5A G39A C49U G67A,≤ 0.5
4,C5A G6C G68U,≤ 0.5
5,C5A G6C C11G C22U C46U G56A,≤ 0.5
6,C5G A15G U28A A57C C66G,≤ 0.5
7,C5G A21C,0.636
8,C5A U32C C60U C61G,≤ 0.5
9,C5G A20G C22G C29G,≤ 0.5
10,C5G A14U C29U C33G A43U U54C,≤ 0.5
11,C5A U16C A42U,0.672
12,C5A G9C C27A C30U A65G,≤ 0.5
13,C5A G17C G18C C61G,≤ 0.5
14,C5A U13G U32A A42U G52A U54A C60G,0.649
15,C5G A14C C30U,≤ 0.5
16,C5A U26A,0.717
17,C5A U7A G52A G67A,≤ 0.5
18,C5A U28C C30U A36C A42G,≤ 0.5
19,C5A U8A U16G A20U A36G A57G G68A,≤ 0.5
20,C5G A20G A36C G63A,≤ 0.5
21,C5G A15C C22A,0.627
22,C5G A15G A36G A43G G56A,≤ 0.5
23,C5A U35G G68C,≤ 0.5
